Measured values collected from several papers.
Target: Serine/threonine-protein kinase Nek6 (NEK6, Homo sapiens, UniProt Q9HC98)

| Structure (SMILES) | read-out | technique | tested at | remaining binding [%] |
| --- | --- | --- | --- | --- |
| C[C@H]1CCN(c2nccc(-c3cnn4ncccc34)n2)C1 | binding |  | 1 µM | 100 |
| O=C(NCCCN1CCOCC1)c1ccc(Nc2nccc(-c3cc4ccccc4s3)n2)cc1 | binding | competition with immobilised ligand | 1 µM | 81 |
| COc1cnc(Nc2cccc(S(N)(=O)=O)c2)nc1N1CCN(c2ccccc2)C(=O)C1 | binding | competition with immobilised ligand | 1 µM | 98 |
| O=C(NCc1ncc(C(F)(F)F)cc1Cl)c1ccc2c(c1)C1(CCS(=O)(=O)CC1)[C@H](C1CC1)N2S(=O)(=O)c1ccc(F)cc1 | cell-free assay | competition with immobilised ligand | 1 µM | 100 |
| N[C@H]1CCN(c2nccc(-c3cnn4ncccc34)n2)C1 | binding |  | 1 µM | 100 |
| O=C(c1ccc(Nc2ncc(Cl)c(-c3ccc(Cl)s3)n2)cc1)N1CCC(N2CCCC2)CC1 | binding | competition with immobilised ligand | 1 µM | 9.9 |
| COc1ncc2cc3ccccc3nc2c1C#N | cell-free assay | competition with immobilised ligand | 5 µM | 100 |
| FC(F)(F)Oc1cccc(-c2cnc3ccc(-c4ccncc4)nn23)c1 | cell-free assay | competition with immobilised ligand | 5 µM | 85 |
| CN(C)c1nccc(-c2cnc3ncccn23)n1 | binding |  | 1 µM | 94 |
| C[C@H](c1cccc(C#N)c1)n1cc(Cl)cc(C(N)=O)c1=N | cell-free assay | competition with immobilised ligand | 1 µM | 94 |
| F[C@@H]1CCN(c2nccc(-c3cnn4ncccc34)n2)C1 | binding |  | 1 µM | 100 |
| NS(=O)(=O)c1cc(NC(=O)C2(c3ccccc3Cl)CC2)ccc1Oc1cccc(Cl)c1 | cell-free assay | competition with immobilised ligand | 1 µM | 81 |
| CN(c1nccc(-c2cnn3ncccc23)n1)C1CC1 | binding |  | 1 µM | 100 |
| CCc1ccccc1C(=O)Nc1n[nH]c2c(C)c(F)c(C3C(C#N)=C(C)N(C)C(C)=C3C#N)cc12 | cell-free assay | competition with immobilised ligand | 1 µM | 75 |
| CN(C)c1nccc(-c2cnn3ncccc23)n1 | binding |  | 1 µM | 100 |
| O=C(Nc1c[nH]nc1C(=O)NC1CCNCC1)c1cc(F)cc(F)c1 | binding | competition with immobilised ligand | 1 µM | 100 |
| CCN1CCN(Cc2ccc(C(=O)Nc3ccc(C)c(Oc4ccc5c(c4)CC(=O)N5)c3)cc2C(F)(F)F)CC1 | binding | competition with immobilised ligand | 1 µM | 100 |
| COc1ccnn2ncc(-c3ccnc(N(C)C)n3)c12 | binding |  | 1 µM | 100 |
| CCCOc1ccc([C@@H]2[C@@H](C(=O)O)[C@H](c3ccc4c(c3)OCO4)CN2CC(=O)Nc2c(CC)cccc2CC)cc1 | cell-free assay | competition with immobilised ligand | 1 µM | 92 |
| O=C(c1ccc(Nc2ncc(Cl)c(-c3cc4ccccc4s3)n2)cc1)N1CCC(N2CCCC2)CC1 | binding | competition with immobilised ligand | 1 µM | 35 |
| COc1cnc(Nc2cccc(S(N)(=O)=O)c2)nc1N1CCN(c2ccccc2)CC1 | binding | competition with immobilised ligand | 1 µM | 100 |
| CS(=O)(=O)N1CCCC(NC(=O)[C@H](CCC2CCCCC2)NC(=O)c2ccc(CNC(=O)c3cnc4ccccn34)cc2)C1 (stereo partly shown) | cell-free assay | competition with immobilised ligand | 0.1 µM | 100 |
